Assay results: ChEMBL document CHEMBL1275363, “Design, synthesis, crystal structures, and antimicrobial activity of sulfonamide boronic acids as β-lactamase inhibitors” (J Med Chem, 2010)
Values belong to the molecule of their own block, whether it stands above or below them. Activity calls are given as the source filed them. The rule behind the calls is not given here.

Key:
[1] = Inhibition of AmpC beta-lactamase
[2] = molecular target: AmpC (Klebsiella pneumoniae) (UniProt Q84AD8); experiment: Inhibition of Klebsiella pneumoniae AmpC beta-lactamase DHA-1 assessed as fold decrease in Ceftazidime MIC […]
Method in brief: (§1)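 MICs were measured on clinical isolates following CLSI guidelines in Mueller-Hinton medium. Inhibitor was dissolved in 50% DMSO, with final DMSO below 5%, and combined with ceftazidime at a 1:1 β-lactam:inhibitor ratio. Fold change is compared with ceftazidime alone. Values are means of three independent experiments.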

[3] = system: Enterobacter cloacae; experiment: Inhibition of Enterobacter cloacae beta-lactamase class C assessed as fold decrease in Ceftazidime MIC […]; method in brief: as §1
[4] = Inhibition of beta-lactamase CTX-M-9
[5] = system: Escherichia coli; experiment: Inhibition of Escherichia coli beta-lactamase class C assessed as fold decrease in Ceftazidime MIC […]; method in brief: as §1
[6] = molecular target: AmpC (Klebsiella pneumoniae) (UniProt Q84AD8); experiment: Inhibition of Klebsiella pneumoniae AmpC beta-lactamase DHA-1 assessed as increase in ceftazidime-induced antibacterial activity by disk diffusion assay
[7] = system: Pseudomonas aeruginosa; experiment: Inhibition of Pseudomonas aeruginosa beta-lactamase class C assessed as fold decrease in Ceftazidime MIC […]; method in brief: as §1
[8] = molecular target: Beta-lactamase CTX-M-14 (Escherichia coli) (UniProt Q9L5C7); experiment: Inhibition of Escherichia coli class A beta-lactamase CTX-M-14 assessed as fold decrease in Ceftazidime MIC […]; method in brief: as §1
[9] = system: Klebsiella pneumoniae; experiment: Antimicrobial activity against AmpC-beta lactamase producing Klebsiella pneumoniae by disk diffusion assay; assay type: functional, organism-based
[10] = system: Citrobacter freundii; experiment: Inhibition of Citrobacter freundii beta-lactamase class C assessed as fold decrease in Ceftazidime MIC […]; method in brief: as §1

SMILES: Cc1ccc(S(=O)(=O)NCB(O)O)cc1
Ki [1]: 210 nM

SMILES: O=S(=O)(Cc1ccccc1)NCB(O)O [PINACOL(PHENYLMETHANESULFONYLAMINO)METHANEBORONATE]
fold change (FC) [2]: 8 | fold change (FC) [3]: 8 | IC50 [4]: 6870 nM | fold change (FC) [5]: 8 | Activity [6]: Active | fold change (FC) [7]: 8 | fold change (FC) [8]: 16 | Activity [9]: inactive | fold change (FC) [10]: 8

IC50 [4]: 1500 nM | Activity [6]: Active
SMILES: O=C(O)c1ccc(CS(=O)(=O)NCB(O)O)cc1
Activity [9]: inactive

Ki [1]: 1 nM
SMILES: O=C(Cc1cccs1)N[C@H](B(O)O)c1cccc(C(=O)O)c1

SMILES: O=C(Cc1ccccc1)NCB(O)O
Ki [1]: 570 nM

SMILES: CCOc1ccc2ccccc2c1S(=O)(=O)NCB(O)O
Ki [1]: 670 nM

SMILES: O=S(=O)(Cc1ccccc1)N[C@@H](Cc1ccccc1)B(O)O
Ki [1]: 3720 nM

Ki [1]: 189 nM
SMILES: O=[N+]([O-])c1cccc(CS(=O)(=O)NCB(O)O)c1

Ki [1]: 39 nM
SMILES: O=C(Cc1cccs1)N[C@@H](Cc1cccc(C(=O)O)c1)B(O)O

SMILES: CS(=O)(=O)NCB(O)O [PINACOL(METHANESULFONYLAMINO)METHANEBORONATE]
Ki [1]: 789 nM

Ki [1]: 120 nM
SMILES: COC(=O)c1ccc(CS(=O)(=O)NCB2OC(C)(C)C(C)(C)O2)cc1

SMILES: Nc1cccc(CS(=O)(=O)NCB(O)O)c1
Ki [1]: 106 nM
